In the library only some 2.5% were active in any assay of this set; here they are far more common.
FN deposit inh: fibronectin deposition inhibition | AH1F fibroblasts, Alexa488-fibronectin deposition fluorescence, overnight | 350,000 tested, 0.086% active | inhibition, % at 12.6 µM;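 active means mean inhibition across replicates of 30% or more, regardless of how many single replicates reach that level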;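 further: positive control wells lacked labelled fibronectin entirely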
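Material: AH1F fibroblast monolayer depositing Alexa488-labelled fibronectin into matrix / Amount: 10000 AH1F cells per well / Signal: fluorescence 485/525 nm / Medium: DMEM, 2% serum / Compound: single dose, pinned / Incubation: 1 h cell adhesion before compound, then overnight fibronectin incubation / Reagent: Alexa488-FN, 24 nM final / Read-out: inhibition of fibronectin deposition signal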
EWS-Fli block: blocks EWS/Fli oncoprotein-driven transcription | A673 NR0B1-luciferase reporter, viability-normalised | 350,000 tested, 0.67% active | AID 651661 | inhibition, % at 12.6 µM;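 active means mean inhibition of at least 50% after viability correction, with every replicate also passing that limit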;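 further: firefly luciferase signal divided by Alamar Blue viability fluorescence both relative to DMSO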
PAX8 inh HTS: PAX8 transcriptional activity inhibition; RMG-I TPO-luciferase reporter, SteadyGlo, 24 h; inhibition, % at 12.6 µM; 360,000 tested, 1.2% active; AID 652154;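 active means mean replicate inhibition at least 60% with every replicate also reaching 60%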;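 further: luciferase light reporting Pax8 driven TPO promoter activity; plate controls were median of neutral control wells for no effect and mitoxantrone controls for full effect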
N-glyco inh: blocks N-linked glycosylation in D54 reporter cells. reporter increase, % at 12.5 µM. 360,000 tested, 0.23% active. D54 ERlucT glycosylation luciferase reporter, 24 h; percent of 100 nM tunicamycin response. AID 588692;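 active means mean luciferase reporter signal, scaled so untreated is 0 and the glycosylation-blocking control 100, at or above a set limit in every replicate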;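 further: luciferase carries N-glycosylation sites so blocking glycosylation raises the light; 0% = median of neutral control wells and 100% = median of 100 nM tunicamycin wells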
AF4-AF9 inh: blocks AF4 peptide binding to human AF9. P42568. AlphaScreen, biotin-AF4 peptide binding to FLAG-AF9. inhibition, % at 10 µM. 350,000 tested, 0.47% active. AID 651704;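 active means every replicate reaching a set inhibition limit, whatever the replicate mean, cut at about 25% in these data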;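 further: 0% = plate neutral control median and 100% = total signal loss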
Target sequence (P42568 whole entry, looked up): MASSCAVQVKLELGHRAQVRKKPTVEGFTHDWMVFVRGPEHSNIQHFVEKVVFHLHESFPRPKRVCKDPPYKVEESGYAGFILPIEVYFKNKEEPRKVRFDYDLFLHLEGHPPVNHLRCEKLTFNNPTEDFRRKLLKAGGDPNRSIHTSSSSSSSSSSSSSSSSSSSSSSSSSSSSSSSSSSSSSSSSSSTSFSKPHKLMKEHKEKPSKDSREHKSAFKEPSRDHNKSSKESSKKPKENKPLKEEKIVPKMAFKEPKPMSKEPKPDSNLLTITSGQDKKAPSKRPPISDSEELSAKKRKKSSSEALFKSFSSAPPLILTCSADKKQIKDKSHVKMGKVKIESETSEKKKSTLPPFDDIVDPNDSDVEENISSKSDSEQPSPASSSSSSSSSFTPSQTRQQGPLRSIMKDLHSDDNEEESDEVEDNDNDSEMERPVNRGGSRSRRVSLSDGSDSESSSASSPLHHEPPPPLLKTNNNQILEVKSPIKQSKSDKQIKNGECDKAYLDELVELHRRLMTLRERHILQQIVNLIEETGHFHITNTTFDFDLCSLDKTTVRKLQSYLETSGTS
HIV Env fusion: blocks HIV Env-driven cell-cell fusion; 360,000 tested, 1.1% active; AID 651610; inhibition, % at 12.3 µM; HeLa-JRFL Env/CEM21 cell fusion, luciferase;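 active means mean replicate inhibition score of at least 50 and every replicate individually at or above 50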;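 further: 0% = plate neutral controls and 100% = maraviroc near 300 nM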
* hit, by the source's call; i = inactive; ? = inconclusive; . = no result shown; ! = a repeat was not active; [ ] = another dose, or the depositor's remark.

SMILES	FN deposit inh	EWS-Fli block	PAX8 inh HTS	N-glyco inh	AF4-AF9 inh	HIV Env fusion
CN(C)C(=O)[C@H]1[C@H](CO)[C@H]2Cn3c(ccc(C4=CCCCC4)c3=O)[C@@H]1N2Cc1ccccc1	.	0	3	.	3	.
O=C(O)c1cc([N+](=O)[O-])ccc1N1CCCCC1	-1	.	13	3	.	-67
COc1ccc(C(C)=O)cc1CC1(C)C(=O)Nc2ccc(-c3cccc(C(F)(F)F)c3)cc21 (stereo not given)	0	14	23	-4	0	79*
Cn1cnc(S(=O)(=O)N[C@@H]2C=C[C@H](CC(=O)N3CCN(c4ccccc4)CC3)O[C@@H]2CO)c1	2	.	-9	.	0	.
COc1ccc(C(=O)C2CCN(C(=O)c3ccc(F)cc3)CC2)cc1	12	3	7	-2	-4	10
C[C@@H]1CN([C@H](C)CO)C(=O)c2cc(N(C)C)ccc2O[C@H]1CN(C)Cc1ccc(-c2ccccc2)cc1	.	.	16	.	50*	.
CC(=O)C1=C(c2ccc(Br)cc2)C(=O)c2ccccc2C1=O	39*	.	99*	-6	.	141*
CCN1C/C(=C\c2cccc([N+](=O)[O-])c2)C(=O)/C(=C/c2cccc([N+](=O)[O-])c2)C1	9	82*	55	-23	-14	.
O=C(Cc1cccnc1)N[C@H]1CC[C@@H](CCNS(=O)(=O)c2ccccc2Cl)O[C@H]1CO	-9	.	.	.	-1	.
COc1ccc2c(c1)[C@@H]1[C@H](CO2)[C@H](c2ccccc2)[C@]2(C)C(=O)NCC(=O)N12	2	-4	7	-3	5	-33
CCCNC(=O)N1C[C@@H](C)[C@H](OC)CN(C)C(=O)c2cc(NS(=O)(=O)CC(F)(F)F)ccc2OC[C@@H]1C	.	-4	5	.	-1	.
O=C(O)/C=C/C(=O)NCc1ccccc1	5	-1	82*	1	-1	.
Cn1c(=O)n(C)c2cc(NS(=O)(=O)c3ccc4c(c3)CCCC4)ccc21	.	.	.	37*	.	-10
O=C(C[C@H]1CC[C@@H]2[C@H](COC[C@@H](O)CN2S(=O)(=O)c2cccc(F)c2)O1)Nc1ccc(-c2ccccc2)cc1	1	-78	72*	.	1	.
C[C@H]1CCCCO[C@H](CN(C)C(=O)Nc2ccc(C(F)(F)F)cc2)[C@@H](C)CN([C@@H](C)CO)C(=O)c2cc(NC(=O)c3ccccc3)ccc2O1	2	-7	33	.	-12	75*[16.7 µM]
O=C(COc1ccc(Br)cc1Cl)NC(=S)Nc1ccccn1	.	.	-155	-7	-2	-372
COc1ccc(NC(=O)Nc2ccc3c(c2)C(=O)N([C@H](C)CO)C[C@@H](C)[C@H](CN(C)Cc2ccc(C(F)(F)F)cc2)OCCCC[C@H](C)O3)cc1	-4	61*	81*	.	2	35[16.7 µM]
Cc1cc(NC(=O)CSc2nc(C(C)(C)C)nc3ccccc23)no1	-2	46	34	11	-2	-38
C[C@@H]1CN([C@H](C)CO)C(=O)c2cccc(NS(=O)(=O)c3ccc(Cl)cc3)c2O[C@H]1CN(C)Cc1ccc(C(=O)Nc2ccccc2N)cc1	-11	35	-10	.	-1	.
C=C1CCc2c([nH]c3ccc(OCC(C)C)cc23)C1=O	26	?	111*	-18	-1	1
Cc1cc(-c2ccc(S(=O)(=O)N(C)c3ccc(C)c(C)c3)s2)on1	13	.	15	19	3	16
COc1ccc(-c2cc(=O)c3ccc(O)cc3o2)cc1	.	-69	.	-1	-12	.
O=C(C[C@@H]1C=C[C@H](NC(=O)Nc2ccccc2)[C@H](CO)O1)NCc1ccccn1	.	-9	-14	.	.	-3[16.7 µM]
O=C(C[C@H]1CC[C@@H](NC(=O)c2ccc3c(c2)OCO3)[C@H](CO)O1)NCc1ccc(Cl)cc1	.	-1	10	.	0	11[16.7 µM]
CCOc1ccc(N(CC(=O)NCCSCc2ccc(Cl)cc2)S(C)(=O)=O)cc1	-1	19	28	-3	0	80*
SMILES	FN deposit inh	EWS-Fli block	PAX8 inh HTS	N-glyco inh	AF4-AF9 inh	HIV Env fusion
NNC(=O)c1cc(-c2cccs2)nc2ccccc12	-1	1	12	0	-18	1
COC(=O)C[C@H]1CC[C@@H]2[C@@H](COc3ccc(NC(=O)Nc4cccc(Cl)c4)cc3C(=O)N2C)O1	-3	-9	-2	.	-1	27[16.7 µM]
CCc1ccc(/C=C/C(=O)c2cc(Br)ccc(=O)c2O)cc1	.	.	.	6	.	.
N#C[C@H]1[C@@H](c2ccc(C#Cc3ccccc3F)cc2)[C@@H](CO)N1C(=O)C1CCCCC1	6	12	82*	.	5	-9[16.7 µM]
CCOC(=O)N1CCN(C(=O)c2cc3c(=O)n(C)c4ccccc4c3n2C)CC1	2	-16	19	-2	-2	66*
CCCCN(C(=O)c1cc(S(=O)(=O)N2CCCCC2)ccc1Cl)c1c(N)n(CC(C)C)c(=O)[nH]c1=O	-1	5	-3	1	4	-36
O=C(c1ccccc1)c1cc(Cl)ccc1N1C(=O)C=CC1=O	50*	42	?	-3	14	-18
COc1ccccc1-c1ccc(C2[C@@H]3CN(S(=O)(=O)c4ccc(F)cc4)C[C@H]2N3)cc1 (stereo not given in full)	3	-5	-12	.	1	.
CCn1ncc(C2=NOC(C(=O)Nc3ccc(C)cc3)C2)c1C (stereo not given)	1	.	15	-1	.	42*
Cc1ccc(-c2nc(C(Cl)Cl)c3ccccc3n2)cc1	9	59*	-8	-13	.	0
C[C@@H]1CN([C@@H](C)CO)C(=O)Cc2cc(NC(=O)Cn3cnnn3)ccc2O[C@@H]1CN(C)C(=O)Nc1ccccc1	.	-12	-8	.	-3	4[16.7 µM]
COc1cccc(NC(=O)N(C)C[C@H]2Oc3cc(C#Cc4ccncc4)ccc3S(=O)(=O)N([C@H](C)CO)C[C@@H]2C)c1	.	19	.	.	1	1[16.7 µM]
O=C(Cn1c2[n+](c3ccc(C(F)(F)F)cc31)CCCCC2)Nc1ccc(Br)cc1	.	.	.	1	.	.
Cc1[nH]n(-c2ccccc2)c(=O)c1C=Nc1cccc2cccnc12	.	.	?	3	.	57*
CO[C@@H]1CN(C)C(=O)c2cccc(C#N)c2OC[C@H]2O[C@H](CC[C@H]2OC)CCN(C)C(=O)[C@H]1C	-12	-3	6	.	-4	1[16.7 µM]
